Measured values taken from ChEMBL document CHEMBL1123812, “Pyrroloisoquinoline antidepressants. 2. In-depth exploration of structure-activity relationships” (J Med Chem, 1987).
The source made the active and inactive calls.

Legend:
Rattus norvegicus [1] = organism: Rattus norvegicus; assay: Ability to inhibit the uptake of tritiated dopamine (DA) 1 uM concentration; format: functional
How it was run: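 Rat brain synaptosomal [3H]dopamine uptake: striatal P2 fraction, test compound at 1.00 μM. Preincubated at 37 °C, then 50–300 nM [3H]DA for 3 min. Blanks on ice. Filtration and scintillation counting; percent inhibition of control uptake.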

Mus musculus [2] = organism: Mus musculus; assay: Gross behavioral effects ascertained in mice; W indicates weak stimulant or depressant activity of little significance.; format: functional, organism-based
How it was run: (§1)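 Male Swiss Webster mice, 18–24 g, three per dose, given ip doses of 1, 3, 10, 30, 100 and 300 mg/kg. Observed for gross behavior and held for 4 days. Scored as weak (W), stimulant (S), depressant (D) or convulsant (C).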

[3] = target: Sodium-dependent serotonin transporter (Rattus norvegicus) (UniProt P31652); assay: Ability to inhibit the uptake of [3H]- serotonin(5-HT) 0.1 uM concentration at rat brain synaptosomes; format: functional, subcellular
How it was run: (§2)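 Male Wistar rat brain synaptosomes (P2 fraction): hypothalamus for NE, striatum for DA, cerebral cortex for 5-HT. Buffer is Tris- or HEPES-buffered salt medium with glucose, ascorbate and nialamide, pH 7.4 at 37 °C. Preincubated 10 min at 37 °C with compound. Uptake started with [3H]NE 100–300 nM, [3H]DA 50–300 nM or [3H]5-HT 100–200 nM, incubated 3 min (DA) or 6–10 min (NE, 5-HT). Blanks held on ice. Filtered, counted by scintillation.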

Mus musculus [4] = assay: (§3) Ability to antagonise intraperitoneal dose; inactive (<10% antagonism) at 30 mgjkg is represented as I-30.; format: functional, organism-based
How it was run: (§4)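 Swiss Webster male albino mice, nonfasted, 18–24 g, 10 per dose and in saline control. Compound given ip 30 min before TBZ 32 mg/kg ip. Motor activity and ptosis scored. Response corrected by Abbott's formula when control response was 90% or less. Doses expressed as free base.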

Mus musculus [5] = assay: as §3; format: functional, organism-based; how it was run: as §4; remark: listed apart in the source
[6] = target: Norepinephrine transporter (Rattus norvegicus) (UniProt Q9WTR4); assay: Ability to inhibit the uptake of [3H]norepinephrine (NE) 0.1 uM concentration at rat brain synaptosomes; format: functional, subcellular; how it was run: as §2
D(2) dopamine receptor = D(2) dopamine receptor (Rattus norvegicus, UniProt P61169); assay: Binding affinity towards Dopamine receptor D2
[7] = target: T1, Adrenergic receptor alpha-2 (Rattus norvegicus, UniProt P22086+P19328+P22909); assay: Binding affinity towards alpha-2 adrenergic receptor; format: protein assay
T1 sequence (P22086 whole entry): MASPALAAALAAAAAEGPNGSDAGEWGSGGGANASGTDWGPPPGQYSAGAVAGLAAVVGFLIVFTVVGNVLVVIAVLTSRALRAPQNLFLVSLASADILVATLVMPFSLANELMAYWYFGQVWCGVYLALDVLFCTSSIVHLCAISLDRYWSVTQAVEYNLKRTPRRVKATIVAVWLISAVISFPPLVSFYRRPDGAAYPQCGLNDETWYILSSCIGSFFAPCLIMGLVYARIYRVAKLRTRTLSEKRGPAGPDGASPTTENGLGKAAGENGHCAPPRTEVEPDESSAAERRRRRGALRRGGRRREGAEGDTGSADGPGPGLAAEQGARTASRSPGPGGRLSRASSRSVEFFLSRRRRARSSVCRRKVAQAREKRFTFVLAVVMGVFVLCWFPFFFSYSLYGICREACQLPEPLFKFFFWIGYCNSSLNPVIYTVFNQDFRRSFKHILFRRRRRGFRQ
T1 sequence (P19328 whole entry): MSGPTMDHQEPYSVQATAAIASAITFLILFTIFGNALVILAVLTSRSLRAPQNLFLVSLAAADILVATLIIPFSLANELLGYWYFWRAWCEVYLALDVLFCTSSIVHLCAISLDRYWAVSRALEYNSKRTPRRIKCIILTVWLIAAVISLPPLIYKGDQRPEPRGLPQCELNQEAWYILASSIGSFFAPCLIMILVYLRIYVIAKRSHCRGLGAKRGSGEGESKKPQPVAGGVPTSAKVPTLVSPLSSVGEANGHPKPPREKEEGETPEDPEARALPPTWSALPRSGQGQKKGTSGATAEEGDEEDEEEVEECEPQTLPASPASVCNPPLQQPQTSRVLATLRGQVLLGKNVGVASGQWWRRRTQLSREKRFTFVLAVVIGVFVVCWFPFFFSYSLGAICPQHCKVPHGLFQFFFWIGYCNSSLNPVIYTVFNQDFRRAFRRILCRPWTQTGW
T1 sequence (P22909 whole entry): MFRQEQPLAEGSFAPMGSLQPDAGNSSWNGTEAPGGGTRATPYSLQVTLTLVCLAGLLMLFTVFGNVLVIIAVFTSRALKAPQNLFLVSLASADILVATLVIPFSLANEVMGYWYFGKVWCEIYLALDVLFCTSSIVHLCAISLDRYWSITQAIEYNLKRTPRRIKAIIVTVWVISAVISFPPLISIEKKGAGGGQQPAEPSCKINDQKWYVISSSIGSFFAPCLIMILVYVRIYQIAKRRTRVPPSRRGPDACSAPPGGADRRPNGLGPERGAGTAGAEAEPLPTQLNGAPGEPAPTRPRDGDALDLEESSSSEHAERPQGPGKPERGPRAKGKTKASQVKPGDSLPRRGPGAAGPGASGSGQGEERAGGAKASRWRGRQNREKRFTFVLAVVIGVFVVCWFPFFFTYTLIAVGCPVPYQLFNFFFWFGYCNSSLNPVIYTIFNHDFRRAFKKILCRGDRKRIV

[8] = target: Serotonin 1 (5-HT1) receptor (Rattus norvegicus, UniProt P28564+P30940+P19327+P28565); assay: Binding affinity towards serotonin S1 receptor; format: protein assay
How it was run: (§5)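 Rat brain crude synaptic membranes in 20 mM NaHEPES pH 7.5. Ligands: α1 cortex […] 0.4 nM, nonspecific with (-)-NE 100 μM, 30 min at 25 °C. […] D2 striatum [3H]spiperone 0.05 nM with (+)-butaclamol 1 μM, 45 min at 37 °C. S1 cortex [3H]5-HT 1 nM plus glutathione and MgCl2, with 5-HT 10 μM, 20 min at 37 °C. […] Samples filtered on GF/B and counted.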

[9] = target: Serotonin 2 (5-HT2) receptor (Rattus norvegicus) (UniProt P30994+P08909+P14842); assay: Binding affinity towards 5-hydroxytryptamine 2 receptor at 1.0 uM concentration; format: protein assay; how it was run: as §5
[10] = target: Sodium-dependent dopamine transporter (Rattus norvegicus, UniProt P23977); assay: Inhibition of the uptake of tritiated dopamine (DA) in rat synaptosomes; format: subcellular, Brain
Mus musculus [11] = organism: Mus musculus; assay: Gross behavioral effects ascertained in mice; S indicates significant stimulant properties.; format: functional, organism-based; how it was run: as §1
[12] = target: Adrenergic receptor alpha-1 (Rattus norvegicus) (UniProt P15823+P23944+P43140); assay: Binding affinity towards alpha-1 adrenergic receptor at 1.0 uM concentration; format: protein assay; how it was run: as §5
[13] = target: Muscarinic acetylcholine receptor (Rattus norvegicus) (UniProt P08482+P08483+P08485+P08911+P10980); assay: Binding affinity towards Muscarinic acetylcholine receptor at 1.0 uM concentration; format: protein assay
[14] = target: Norepinephrine transporter (Rattus norvegicus, UniProt Q9WTR4); assay: Inhibition of uptake of tritiated norepinephrine (NE) in rat synaptosomes; format: subcellular, Brain
[15] = target: D(2) dopamine receptor (Rattus norvegicus) (UniProt P61169); assay: Binding affinity towards dopamine receptor D2 at 1.0 uM concentration; how it was run: as §5
Mus musculus [16] = organism: Mus musculus; assay: Antagonism of tetrabenazine (TBZ)-induced depression in mice measured for ptosis; format: functional; conditions: Mus musculus; read-out: ED50
How it was run: (§6)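 Nonfasted male Swiss Webster mice, 18–24 g, ten per dose level and in saline controls. Test compound given ip 30 min before tetrabenazine 32 mg/kg ip; dose expressed as free base. Motor activity and ptosis scored. Control response ≤90% corrected by Abbott's formula.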

Mus musculus [17] = organism: Mus musculus; assay: Antagonism of tetrabenazine (TBZ)-induced depression measured in mice by motor activity; format: functional; conditions: Mus musculus; read-out: ED50; how it was run: as §6
Rattus norvegicus [18] = organism: Rattus norvegicus; assay: Inhibition of GABA uptake at 1 uM concentration.; format: functional
[19] = target: D(1A) dopamine receptor (Rattus norvegicus) (UniProt P18901); assay: Binding affinity towards Dopamine receptor D1 at 1.0 uM concentration; how it was run: as §5
[20] = target: Adrenergic receptor alpha-2 (Rattus norvegicus) (UniProt P22086+P19328+P22909); assay: Binding affinity towards alpha-2 adrenergic receptor at 1.0 uM concentration; format: protein assay

Chain of Norepinephrine transporter (Rattus norvegicus) (Q9WTR4 as listed by the source): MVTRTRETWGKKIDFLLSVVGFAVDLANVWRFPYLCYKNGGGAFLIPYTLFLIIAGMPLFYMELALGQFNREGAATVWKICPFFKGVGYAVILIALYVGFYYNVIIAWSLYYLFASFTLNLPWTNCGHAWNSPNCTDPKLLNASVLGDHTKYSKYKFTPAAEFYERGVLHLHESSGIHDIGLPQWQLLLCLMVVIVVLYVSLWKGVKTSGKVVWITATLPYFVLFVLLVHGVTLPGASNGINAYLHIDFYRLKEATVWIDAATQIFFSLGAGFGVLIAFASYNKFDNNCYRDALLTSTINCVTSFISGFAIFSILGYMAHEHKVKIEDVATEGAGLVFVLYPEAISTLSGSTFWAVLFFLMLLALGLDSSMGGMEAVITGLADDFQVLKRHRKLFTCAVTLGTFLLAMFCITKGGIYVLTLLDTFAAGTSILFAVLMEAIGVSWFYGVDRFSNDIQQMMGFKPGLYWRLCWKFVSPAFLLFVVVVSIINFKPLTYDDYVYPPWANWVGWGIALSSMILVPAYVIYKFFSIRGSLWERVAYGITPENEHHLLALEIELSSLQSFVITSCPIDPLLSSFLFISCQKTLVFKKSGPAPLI
Chain of Norepinephrine transporter (Q9WTR4 whole entry): as the sequence (Q9WTR4 as listed by the source) above
Chain of Sodium-dependent serotonin transporter (Rattus norvegicus) (P31652 whole entry): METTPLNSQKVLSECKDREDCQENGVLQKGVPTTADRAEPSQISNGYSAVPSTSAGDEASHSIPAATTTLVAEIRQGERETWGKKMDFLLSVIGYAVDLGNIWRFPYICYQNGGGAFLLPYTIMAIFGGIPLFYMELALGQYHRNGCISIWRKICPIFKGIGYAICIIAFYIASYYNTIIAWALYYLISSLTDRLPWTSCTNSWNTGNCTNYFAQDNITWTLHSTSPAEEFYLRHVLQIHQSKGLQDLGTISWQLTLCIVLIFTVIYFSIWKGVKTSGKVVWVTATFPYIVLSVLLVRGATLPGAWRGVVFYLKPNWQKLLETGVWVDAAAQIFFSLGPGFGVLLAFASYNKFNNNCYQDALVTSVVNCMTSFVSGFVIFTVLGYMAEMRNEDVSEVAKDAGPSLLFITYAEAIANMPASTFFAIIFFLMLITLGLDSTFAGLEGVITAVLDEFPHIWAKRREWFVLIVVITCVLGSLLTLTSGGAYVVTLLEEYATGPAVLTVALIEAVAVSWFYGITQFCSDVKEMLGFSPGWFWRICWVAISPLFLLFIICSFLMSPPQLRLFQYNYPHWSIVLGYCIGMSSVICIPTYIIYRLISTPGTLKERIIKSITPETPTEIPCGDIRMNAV
Chain of Sodium-dependent dopamine transporter (P23977 whole entry): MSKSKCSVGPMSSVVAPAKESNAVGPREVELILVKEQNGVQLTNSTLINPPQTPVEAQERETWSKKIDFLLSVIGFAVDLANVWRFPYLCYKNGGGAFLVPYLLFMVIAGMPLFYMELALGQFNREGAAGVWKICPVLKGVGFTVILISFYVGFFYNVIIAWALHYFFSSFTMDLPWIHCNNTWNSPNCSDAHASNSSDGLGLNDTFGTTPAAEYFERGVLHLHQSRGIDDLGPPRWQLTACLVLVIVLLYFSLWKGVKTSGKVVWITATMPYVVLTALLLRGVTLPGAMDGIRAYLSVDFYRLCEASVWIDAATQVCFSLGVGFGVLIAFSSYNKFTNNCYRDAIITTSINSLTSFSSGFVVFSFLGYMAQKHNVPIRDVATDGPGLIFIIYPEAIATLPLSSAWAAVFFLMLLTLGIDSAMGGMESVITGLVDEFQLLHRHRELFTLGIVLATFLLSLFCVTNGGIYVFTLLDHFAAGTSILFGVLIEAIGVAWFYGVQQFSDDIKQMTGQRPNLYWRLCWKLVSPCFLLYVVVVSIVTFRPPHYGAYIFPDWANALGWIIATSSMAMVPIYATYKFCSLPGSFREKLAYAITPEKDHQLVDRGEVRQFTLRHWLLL
Chain of D(1A) dopamine receptor (Rattus norvegicus) (P18901 whole entry): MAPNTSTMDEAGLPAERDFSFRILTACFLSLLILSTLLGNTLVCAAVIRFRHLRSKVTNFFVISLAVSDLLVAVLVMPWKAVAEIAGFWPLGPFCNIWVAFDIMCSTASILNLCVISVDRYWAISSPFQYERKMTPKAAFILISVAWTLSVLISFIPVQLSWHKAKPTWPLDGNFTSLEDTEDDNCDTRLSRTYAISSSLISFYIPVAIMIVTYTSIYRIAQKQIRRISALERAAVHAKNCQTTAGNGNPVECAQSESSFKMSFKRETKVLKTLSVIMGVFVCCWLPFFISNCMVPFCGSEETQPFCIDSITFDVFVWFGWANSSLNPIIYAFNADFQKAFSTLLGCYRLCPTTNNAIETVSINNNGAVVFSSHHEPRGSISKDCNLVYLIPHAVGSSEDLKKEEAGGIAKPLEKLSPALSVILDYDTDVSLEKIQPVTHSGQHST
Chain of Serotonin 2 (5-HT2) receptor (Rattus norvegicus) (P08909 whole entry, looked up): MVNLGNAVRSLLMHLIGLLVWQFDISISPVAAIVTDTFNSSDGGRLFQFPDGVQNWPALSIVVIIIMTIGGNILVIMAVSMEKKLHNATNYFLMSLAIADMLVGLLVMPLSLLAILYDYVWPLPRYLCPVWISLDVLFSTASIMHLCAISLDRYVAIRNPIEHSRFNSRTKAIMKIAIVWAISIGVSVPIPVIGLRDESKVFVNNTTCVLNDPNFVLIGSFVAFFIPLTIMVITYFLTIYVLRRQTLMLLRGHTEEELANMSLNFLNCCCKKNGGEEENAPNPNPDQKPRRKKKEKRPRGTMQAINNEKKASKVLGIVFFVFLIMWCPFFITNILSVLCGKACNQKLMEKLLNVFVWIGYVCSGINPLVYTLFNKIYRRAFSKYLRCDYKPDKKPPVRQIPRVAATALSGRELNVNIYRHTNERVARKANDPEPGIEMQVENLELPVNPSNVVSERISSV
Chain of Serotonin 2 (5-HT2) receptor (Rattus norvegicus) (P14842 whole entry, looked up): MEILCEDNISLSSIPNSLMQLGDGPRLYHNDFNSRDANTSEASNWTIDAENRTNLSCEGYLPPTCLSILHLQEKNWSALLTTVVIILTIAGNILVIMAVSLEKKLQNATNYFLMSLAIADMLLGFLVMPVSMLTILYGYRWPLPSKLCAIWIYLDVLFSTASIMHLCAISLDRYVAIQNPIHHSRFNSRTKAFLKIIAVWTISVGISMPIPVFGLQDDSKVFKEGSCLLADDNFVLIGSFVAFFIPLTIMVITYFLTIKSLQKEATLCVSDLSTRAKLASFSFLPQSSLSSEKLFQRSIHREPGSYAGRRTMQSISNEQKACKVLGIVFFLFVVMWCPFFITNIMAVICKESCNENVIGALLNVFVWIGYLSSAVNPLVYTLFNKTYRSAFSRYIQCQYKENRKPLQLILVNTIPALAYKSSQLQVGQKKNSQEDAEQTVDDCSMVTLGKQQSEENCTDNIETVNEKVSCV
Chain of Serotonin 2 (5-HT2) receptor (Rattus norvegicus) (P30994 whole entry, looked up): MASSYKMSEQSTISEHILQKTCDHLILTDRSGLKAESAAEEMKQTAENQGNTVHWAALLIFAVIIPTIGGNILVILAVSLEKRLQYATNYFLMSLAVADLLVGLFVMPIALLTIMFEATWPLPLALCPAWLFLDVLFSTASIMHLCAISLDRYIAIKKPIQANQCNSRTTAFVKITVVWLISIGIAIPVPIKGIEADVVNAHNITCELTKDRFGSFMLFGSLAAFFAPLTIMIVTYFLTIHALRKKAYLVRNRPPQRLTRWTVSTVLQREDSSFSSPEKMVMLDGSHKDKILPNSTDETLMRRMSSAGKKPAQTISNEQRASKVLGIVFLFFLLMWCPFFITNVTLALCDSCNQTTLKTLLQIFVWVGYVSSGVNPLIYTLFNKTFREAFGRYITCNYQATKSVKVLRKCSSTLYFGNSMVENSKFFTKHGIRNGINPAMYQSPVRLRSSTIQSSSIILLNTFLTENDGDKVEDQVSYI
Chain of D(2) dopamine receptor (P61169 whole entry): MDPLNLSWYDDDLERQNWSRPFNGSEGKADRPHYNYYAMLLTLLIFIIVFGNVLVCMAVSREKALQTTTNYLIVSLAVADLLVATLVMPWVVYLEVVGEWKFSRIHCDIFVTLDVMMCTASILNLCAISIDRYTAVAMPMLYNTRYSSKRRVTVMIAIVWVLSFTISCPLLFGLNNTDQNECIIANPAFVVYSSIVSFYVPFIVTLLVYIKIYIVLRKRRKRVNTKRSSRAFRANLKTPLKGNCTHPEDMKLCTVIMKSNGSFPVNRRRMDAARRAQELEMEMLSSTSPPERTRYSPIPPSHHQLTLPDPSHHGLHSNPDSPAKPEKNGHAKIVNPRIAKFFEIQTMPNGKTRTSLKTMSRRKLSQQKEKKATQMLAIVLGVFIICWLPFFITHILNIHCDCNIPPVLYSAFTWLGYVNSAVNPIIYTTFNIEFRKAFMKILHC
Chain of D(2) dopamine receptor (Rattus norvegicus) (P61169 whole entry): as above

C[C@@]12CCCN1CCc1ccccc12
Inhibition (Rattus norvegicus [1]): 15%
behavior (Mus musculus [2]): Weak
inhibition [3]: 2%
ED50 (Mus musculus [4]): inactive
ED50 (Mus musculus [5]): inactive
inhibition [6]: 6%

CN(C)CCCN1c2ccccc2CCc2ccc(Cl)cc21 [CLOMIPRAMINE]
Ki (D(2) dopamine receptor): 0.056 µM
Ki [7]: 0.051 µM
Ki [8]: 5 µM

Clc1ccc([C@@H]2CN3CCC[C@@H]3c3ccccc32)cc1Cl
inhibition [9]: 24%
Ki [10]: 0.00099 µM
behavior (Mus musculus [11]): Stimulant
inhibition [12]: 33%
inhibition [13]: 9%
Ki [7]: 0.99 µM
Ki [14]: 0.00068 µM
inhibition [15]: 37%
ED50 (Mus musculus [16]): 0.14 mg/kg
Ki [8]: 0.465 µM
ED50 (Mus musculus [17]): 0.39 mg/kg

FC(F)(F)c1cccc([C@@H]2CN3CCC[C@@H]3c3ccccc32)c1 (stereo in doubt; 37b)
behavior (Mus musculus [2]): Partial stimulant
inhibition (Rattus norvegicus [18]): 16%
inhibition [13]: 1%
inhibition [19]: 17%
inhibition [20]: 7%

Clc1ccccc1[C@@H]1CN2CCC[C@@H]2c2ccccc21 (stereo in doubt; 24b)
behavior (Mus musculus [2]): Partial stimulant
inhibition (Rattus norvegicus [18]): 16%
inhibition [13]: 6%
inhibition [20]: 12%
